# In ChEMBL document CHEMBL4308891, “Small molecules inhibit ex vivo tumor growth in bone” (Bioorg Med Chem, 2018):
# pIC50: −log10 of the molar value. Active and inactive are the calls of the source. The calls are words filed in the database; no cut-off is given here.
# How the values were obtained:
# MDA-MB-231 [1] = experiment: Antiinvasive activity in human MDA-MB-231 cells by boyden chamber method; assay type: functional, cell-based
# MDA-MB-231 [2] = experiment: Cytotoxicity against human MDA-MB-231 cells at 0.625 to 5 uM after 24 hrs; assay type: cell-based; conditions: mda-mb-231, 24 h
# U-87 MG [3] = experiment: Antiinvasive activity in human U87 cells at 5 uM by boyden chamber method; assay type: functional, cell-based; conditions: U-87MG ATCC
# NCI-H460 [4] = experiment: Antiinvasive activity in human NCI-H460 cells at 5 uM by boyden chamber method; assay type: functional, cell-based
# MIA PaCa-2 [5] = experiment: Antiinvasive activity in human MIAPaCa2 cells at 5 uM by boyden chamber method; assay type: functional, cell-based
# U-87 MG [6] = experiment: Cytotoxicity against human U87 cells after 24 hrs; assay type: cell-based; conditions: u-87mg atcc
# NCI-H460 [7] = experiment: Cytotoxicity against human NCI-H460 cells after 24 hrs; assay type: cell-based; conditions: nci-h460, 24 h
# MIA PaCa-2 [8] = experiment: Cytotoxicity against human MIAPaCa2 cells after 24 hrs; assay type: cell-based; conditions: mia paca-2, 24 h
# MDA-MB-231 [9] = experiment: Antimigratory activity in human MDA-MB-231 cells at 10 uM after 9 hrs by wound healing assay; assay type: functional, cell-based
# Procedure, shortened: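 Confluent monolayers in 12-well plates were scratched with a micropipette tip, washed, then cultured in complete medium with compound. Gap width between wound edges was measured by microscopy in three random regions right after wounding and at 6 and 9 h.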
# [10] = Inhibition of angiogenesis in human HRMEC assessed as inhibition of endothelial cell tube formation up to 10 uM after 8 hrs by microscopic analysis
# Procedure, shortened: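 Primary human retinal microvascular endothelial cells were grown on Matrigel in complete medium for 8 h, then tubule formation was measured. Significance was assessed by ANOVA.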
# MDA-MB-231 [11] = experiment: Antiinvasive activity in human MDA-MB-231 cells assessed as inhibition of cell invasion at 5 uM by boyden chamber method relative to control; assay type: functional
# MDA-MB-231 [12] = experiment: Ex vivo antitumor activity against human MDA-MB-231 cells co-cultured with neonatal Swiss mouse bone in BGJb medium assessed as inhibition of tumor growth at 5 uM administered simultaneously with cancer cells measured on day 5 post treatment by Gaussia luciferase reporter gene assay relative to control; assay type: functional
# Procedure, shortened: (§1)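 Calvariae from […] Swiss mouse pups were punched into 4 or 5 mm disks. Each was seeded with 1 x 10^4 tumor cells (lentiviral secreted Gaussia luciferase/GFP-blasticidin, FACS-sorted GFP+) in BGJb plus 10% fetal calf serum at 37°C, 5% CO2. After 24 h bones moved to fresh wells; medium changed every 2 days. Conditioned-medium luciferase read as RLU. Biological triplicate, mean ± SD, Welch's t-test.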
# MDA-MB-231 [13] = experiment: Ex vivo antitumor activity against human MDA-MB-231 cells co-cultured with neonatal Swiss mouse bone in BGJb medium assessed as inhibition of tumor growth at 5 uM administered simultaneously with cancer cells measured on day 7 post treatment by Gaussia luciferase reporter gene assay relative to control; assay type: functional; procedure, shortened: as §1
# MDA-MB-231 [14] = experiment: Ex vivo antitumor activity against human MDA-MB-231 cells co-cultured with neonatal Swiss mouse bone in BGJb medium assessed as inhibition of tumor growth at 5 uM administered on day 2 post cancer cells addition measured on day 5 post treatment by Gaussia luciferase reporter gene assay relative to control; assay type: functional; procedure, shortened: as §1
# MDA-MB-231 [15] = experiment: Ex vivo antitumor activity against human MDA-MB-231 cells co-cultured with neonatal Swiss mouse bone in BGJb medium assessed as inhibition of tumor growth at 5 uM administered on day 2 post cancer cells addition measured on day 7 post treatment by Gaussia luciferase reporter gene assay relative to control; assay type: functional; procedure, shortened: as §1
# MDA-MB-231 [16] = experiment: Cytotoxicity against human MDA-MB-231 cells at 12.5 uM after 3 days by MTS assay; assay type: cell-based; conditions: mda-mb-231, 72 h
# Bone [17] = experiment: Down regulation of TRAP expression in neonatal Swiss mouse calvariae bone co-cultured with human MDA-MB-231 cells measured on day 7 post treatment by SYBR green-dye based RT-qPCR analysis; assay type: functional, tissue-based; conditions: Bone element
# Procedure, shortened: (§2)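 Calvarial disk cultures ([…] Swiss pups) in BGJb plus 10% fetal calf serum were PBS-washed at day 7 and bead-homogenized in Qiazol. Aqueous-phase RNA was isolated, reverse-transcribed and run in triplicate real-time PCR with species-specific primers. Expression was normalized to ribosomal protein L32 mRNA. n = 3 or 4 cultures, ANOVA.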
# Bone [18] = experiment: Down regulation of RANKL expression in neonatal Swiss mouse calvariae bone co-cultured with human MDA-MB-231 cells measured on day 7 post treatment by SYBR green-dye based RT-qPCR analysis; assay type: functional, tissue-based; conditions: Bone element; procedure, shortened: as §2
# Bone [19] = experiment: Effect on Col1A1 expression in neonatal Swiss mouse calvariae bone co-cultured with human MDA-MB-231 cells measured on day 7 post treatment by SYBR green-dye based RT-qPCR analysis; assay type: functional, tissue-based; conditions: Bone element; procedure, shortened: as §2
# Bone [20] = experiment: Effect on osteocalcin expression in neonatal Swiss mouse calvariae bone co-cultured with human MDA-MB-231 cells measured on day 7 post treatment by SYBR green-dye based RT-qPCR analysis; assay type: functional, tissue-based; conditions: Bone element; procedure, shortened: as §2
# MDA-MB-231 [21] = experiment: Effect on ICAM expression in human MDA-MB-231 cells co-cultured with neonatal Swiss mouse calvariae bone measured on day 7 post treatment by SYBR green-dye based RT-qPCR analysis; assay type: functional, cell-based; procedure, shortened: as §2
# MDA-MB-231 [22] = experiment: Down regulation of ENPP1 expression in human MDA-MB-231 cells co-cultured with neonatal Swiss mouse calvariae bone measured on day 7 post treatment by SYBR green-dye based RT-qPCR analysis relative to control; assay type: functional; procedure, shortened: as §2
# MDA-MB-231 [23] = experiment: Effect on CTGF expression in human MDA-MB-231 cells co-cultured with neonatal Swiss mouse calvariae bone measured on day 7 post treatment by SYBR green-dye based RT-qPCR analysis; assay type: functional, cell-based; procedure, shortened: as §2
# MDA-MB-231 [24] = experiment: Effect on CCL2 expression in human MDA-MB-231 cells co-cultured with neonatal Swiss mouse calvariae bone measured on day 7 post treatment by SYBR green-dye based RT-qPCR analysis; assay type: functional, cell-based; procedure, shortened: as §2
# MDA-MB-231 [25] = experiment: Down regulation of IL11 expression in human MDA-MB-231 cells co-cultured with neonatal Swiss mouse calvariae bone measured on day 7 post treatment by SYBR green-dye based RT-qPCR analysis relative to control; assay type: functional; procedure, shortened: as §2
# MDA-MB-231 [26] = experiment: Down regulation of IL-8 expression in human MDA-MB-231 cells co-cultured with neonatal Swiss mouse calvariae bone measured on day 7 post treatment by SYBR green-dye based RT-qPCR analysis; assay type: functional, cell-based; procedure, shortened: as §2
# MDA-MB-231 [27] = experiment: Down regulation of FGF5 expression in human MDA-MB-231 cells co-cultured with neonatal Swiss mouse calvariae bone measured on day 7 post treatment by SYBR green-dye based RT-qPCR analysis; assay type: functional, cell-based; procedure, shortened: as §2
# MDA-MB-231 [28] = experiment: Upregulation of BCL2L1 expression in human MDA-MB-231 cells co-cultured with neonatal Swiss mouse calvariae bone measured on day 7 post treatment by SYBR green-dye based RT-qPCR analysis; assay type: functional, cell-based; procedure, shortened: as §2
# MDA-MB-231 [29] = experiment: Upregulation of Fas expression in human MDA-MB-231 cells co-cultured with neonatal Swiss mouse calvariae bone measured on day 7 post treatment by SYBR green-dye based RT-qPCR analysis; assay type: functional, cell-based; procedure, shortened: as §2
compound,measurement,setting,value
Cc1ccc(N2C(=O)C3NN=C(c4ccc(Cl)cc4)C3C2c2cccc(F)c2)cc1Br (stereo not given),Activity,MDA-MB-231 [1],Dose-dependent effect
same,pIC50,MDA-MB-231 [1],5.54
same,Activity,MDA-MB-231 [2],Non-Toxic
same,Activity,U-87 MG [3],inactive
same,Activity,NCI-H460 [4],inactive
same,Activity,MIA PaCa-2 [5],Active
same,Activity,U-87 MG [6],Non-Toxic
same,Activity,NCI-H460 [7],Non-Toxic
same,Activity,MIA PaCa-2 [8],Non-Toxic
same,Activity,MDA-MB-231 [9],inactive
same,Activity,[10],Not Active
same,inhibition at 5 µM,MDA-MB-231 [11],> 70%
same,TGI,MDA-MB-231 [12],70%
same,TGI,MDA-MB-231 [13],60%
same,TGI,MDA-MB-231 [14],66%
same,TGI,MDA-MB-231 [15],47%
same,Activity,MDA-MB-231 [16],Non-Toxic
same,Activity,Bone [17],Active
same,Activity,Bone [18],Active
same,Activity,Bone [19],inactive
same,Activity,Bone [20],inactive
same,Activity,MDA-MB-231 [21],inactive
same,Activity,MDA-MB-231 [22],60%
same,Activity,MDA-MB-231 [23],inactive
same,Activity,MDA-MB-231 [24],inactive
same,Activity,MDA-MB-231 [25],>80%
same,Activity,MDA-MB-231 [26],Active
same,Activity,MDA-MB-231 [27],inactive
same,Activity,MDA-MB-231 [28],Active
same,Activity,MDA-MB-231 [29],Active
